# In PubChem BioAssay AID624163 (Southern Research Specialized Biocontainment Screening …, 2012):
# The source made the active and inactive calls.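 Rule for the calls: active = inhibition of 30% or more at any tested concentration; inactive = the rest.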
# Target: Aminopeptidase N (Plasmodium falciparum (isolate 3D7)) (UniProt O96935)
# Test: inhibition of P. falciparum M1 alanyl aminopeptidase – biochemical, QFRET, fluorogenic H-Leu-NHMec substrate, set 3, dose response (AID 624163)
# Details: purified rPFM1AAP, H-Leu-NHMec fluorogenic substrate cleavage
# Summary of the method: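 test system = purified recombinant Plasmodium falciparum M1 alanyl aminopeptidase (rPfM1AAP) | quantity = enzyme 5 µg/mL | also added = fluorogenic substrate H-Leu-NHMec at 0.1 mM final | timing = 90 min reaction, room temperature | signal = fluorescence ex 370/em 460 nm | read-out basis = % inhibition and IC50 from 4-parameter fit | control set = wells without enzyme as background control | repeats = triplicate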
# Chain of Aminopeptidase N (Plasmodium falciparum (isolate 3D7)) (O96935 whole entry, looked up): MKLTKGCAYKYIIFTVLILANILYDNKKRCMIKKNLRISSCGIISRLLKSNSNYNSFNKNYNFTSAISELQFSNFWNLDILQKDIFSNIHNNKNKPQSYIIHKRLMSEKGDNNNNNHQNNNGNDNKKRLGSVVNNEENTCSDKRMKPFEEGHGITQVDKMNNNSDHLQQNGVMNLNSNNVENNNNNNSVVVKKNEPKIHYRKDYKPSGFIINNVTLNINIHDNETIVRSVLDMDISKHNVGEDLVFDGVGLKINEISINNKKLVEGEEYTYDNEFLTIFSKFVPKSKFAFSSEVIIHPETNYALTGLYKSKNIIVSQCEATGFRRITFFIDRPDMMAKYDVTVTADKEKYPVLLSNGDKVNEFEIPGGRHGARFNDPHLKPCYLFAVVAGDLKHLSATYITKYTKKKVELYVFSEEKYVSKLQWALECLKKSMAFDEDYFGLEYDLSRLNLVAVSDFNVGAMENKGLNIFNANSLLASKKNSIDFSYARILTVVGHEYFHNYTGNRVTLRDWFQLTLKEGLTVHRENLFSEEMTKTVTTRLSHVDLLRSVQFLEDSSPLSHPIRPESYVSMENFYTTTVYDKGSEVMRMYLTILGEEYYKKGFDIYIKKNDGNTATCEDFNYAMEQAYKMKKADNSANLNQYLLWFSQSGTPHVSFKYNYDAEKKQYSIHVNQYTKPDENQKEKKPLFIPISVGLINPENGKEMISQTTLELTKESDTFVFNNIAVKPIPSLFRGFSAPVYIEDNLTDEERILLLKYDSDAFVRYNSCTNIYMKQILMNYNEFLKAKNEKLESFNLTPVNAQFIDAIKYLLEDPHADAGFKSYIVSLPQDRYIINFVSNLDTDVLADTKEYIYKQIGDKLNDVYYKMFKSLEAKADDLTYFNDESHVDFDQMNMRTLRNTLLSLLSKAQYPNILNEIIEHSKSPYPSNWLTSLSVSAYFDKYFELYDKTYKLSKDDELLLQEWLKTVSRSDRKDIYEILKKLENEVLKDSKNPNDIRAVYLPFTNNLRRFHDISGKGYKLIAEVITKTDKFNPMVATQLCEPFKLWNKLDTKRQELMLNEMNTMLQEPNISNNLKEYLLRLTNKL
row,Structure (SMILES),IC50 [µM]
1,O=C(NCc1ccc2c(c1)OCO2)C1CCN(S(=O)(=O)c2ccc(Br)cc2)CC1,7.44
2,O=C(NCc1ccc2c(c1)OCO2)C1CCN(S(=O)(=O)c2sccc2Br)CC1,34.3
3,O=C(NCc1ccccc1F)C1CCN(S(=O)(=O)c2ccc(Br)cc2)CC1,12.7
4,O=C(NCc1ccccc1F)C1CCN(S(=O)(=O)c2sccc2Br)CC1,33.7
5,O=C(NCc1ccc(F)cc1)C1CCN(S(=O)(=O)c2ccc(Br)cc2)CC1,28

# More lines, now with the values ahead:
row,IC50 [µM],Structure (SMILES)
1,69.2,O=C(NCc1ccc(F)cc1)C1CCN(S(=O)(=O)c2sccc2Br)CC1
2,11.2,O=C(NCc1cccc(F)c1)C1CCN(S(=O)(=O)c2ccc(Br)cc2)CC1
3,2.53,O=C(NCc1ccccc1F)C1CCN(S(=O)(=O)c2ccc(Br)s2)CC1
4,3.95,O=C(NCc1ccc(F)cc1)C1CCN(S(=O)(=O)c2ccc(Br)s2)CC1
5,2.83,O=C(NCc1ccc2c(c1)OCO2)C1CCN(S(=O)(=O)c2ccc(Cl)s2)CC1
6,3.97,O=C(NCc1ccccc1F)C1CCN(S(=O)(=O)c2ccc(Cl)s2)CC1
7,1.22,O=C(NCc1ccc2c(c1)OCO2)C1CCN(S(=O)(=O)c2ccc(Br)s2)CC1
8,2.18,O=C(NCc1cccc(F)c1)C1CCN(S(=O)(=O)c2ccc(Br)s2)CC1
9,29.8,O=C(NCc1cccc(F)c1)C1CCN(S(=O)(=O)c2sccc2Br)CC1
10,6.48,O=C(NCc1ccc(F)cc1)C1CCN(S(=O)(=O)c2ccc(Cl)s2)CC1
11,3.98,O=C(NCc1cccc(F)c1)C1CCN(S(=O)(=O)c2ccc(Cl)s2)CC1

# Same assay, conditions: purified rPFM1AAP, H-Leu-NHMec fluorogenic substrate cleavage; at 100 µM (top of the series)
row,Structure (SMILES),inhibition
1,O=C(NCCc1ccc2c(c1)OCO2)C1CCN(S(=O)(=O)c2cc(Br)c(Br)s2)CC1,inactive
2,O=C(NCCc1ccc2c(c1)OCO2)C1CCN(S(=O)(=O)c2ccc(Br)cc2)CC1,inactive
3,O=C(Nc1ccc2c(c1)OCO2)C1CCN(S(=O)(=O)c2ccc(Br)s2)CC1,inactive
4,O=C(NCc1ccccc1F)C1CCN(S(=O)(=O)c2cc(Br)c(Br)s2)CC1,inactive
5,O=C(NCc1ccc2c(c1)OCO2)C1CCN(S(=O)(=O)c2cc(Br)c(Br)s2)CC1,inactive
6,O=C(Nc1ccc2c(c1)OCO2)C1CCN(S(=O)(=O)c2cc(Br)c(Br)s2)CC1,inactive
7,O=C(NCCc1ccc2c(c1)OCO2)C1CCN(S(=O)(=O)c2sccc2Br)CC1,inactive
8,O=C(Nc1ccc2c(c1)OCO2)C1CCN(S(=O)(=O)c2sccc2Br)CC1,inactive
9,O=C(Nc1ccc2c(c1)OCO2)C1CCN(S(=O)(=O)c2ccc(Br)cc2)CC1,inactive
10,O=C(NCCc1ccc2c(c1)OCO2)C1CCN(S(=O)(=O)c2ccc(Cl)s2)CC1,inactive
11,O=C(Nc1ccc2c(c1)OCO2)C1CCN(S(=O)(=O)c2ccc(Cl)s2)CC1,inactive

# Continued, values first:
row,inhibition,Structure (SMILES)
1,inactive,O=C(NCCc1ccc2c(c1)OCO2)C1CCN(S(=O)(=O)c2ccc(Br)s2)CC1
2,inactive,O=C(NCc1ccc(F)cc1)C1CCN(S(=O)(=O)c2cc(Br)c(Br)s2)CC1
3,inactive,O=C(NCc1cccc(F)c1)C1CCN(S(=O)(=O)c2cc(Br)c(Br)s2)CC1
